Results as given in ChEMBL document CHEMBL1128308, “Synthesis and antiinflammatory activity of certain 5,6,7,8-tetrahydroquinolines and related compounds” (J Med Chem, 1995).

Assays:
[1] = system: Rattus norvegicus; test: Antiinflammatory activity by rat adjuvant arthritis assay at 30 mg/kg peroral administration (uninjected paw at day 16).; settings: route oral
[2] = target: T1, Polyunsaturated fatty acid 5-lipoxygenase (Rattus norvegicus, UniProt P12527); test: 5-lipoxygenase inhibitory activity against rat polymorphonuclear leucocytes from female wistar rat, by using LTB4.
T1 sequence (P12527 whole entry): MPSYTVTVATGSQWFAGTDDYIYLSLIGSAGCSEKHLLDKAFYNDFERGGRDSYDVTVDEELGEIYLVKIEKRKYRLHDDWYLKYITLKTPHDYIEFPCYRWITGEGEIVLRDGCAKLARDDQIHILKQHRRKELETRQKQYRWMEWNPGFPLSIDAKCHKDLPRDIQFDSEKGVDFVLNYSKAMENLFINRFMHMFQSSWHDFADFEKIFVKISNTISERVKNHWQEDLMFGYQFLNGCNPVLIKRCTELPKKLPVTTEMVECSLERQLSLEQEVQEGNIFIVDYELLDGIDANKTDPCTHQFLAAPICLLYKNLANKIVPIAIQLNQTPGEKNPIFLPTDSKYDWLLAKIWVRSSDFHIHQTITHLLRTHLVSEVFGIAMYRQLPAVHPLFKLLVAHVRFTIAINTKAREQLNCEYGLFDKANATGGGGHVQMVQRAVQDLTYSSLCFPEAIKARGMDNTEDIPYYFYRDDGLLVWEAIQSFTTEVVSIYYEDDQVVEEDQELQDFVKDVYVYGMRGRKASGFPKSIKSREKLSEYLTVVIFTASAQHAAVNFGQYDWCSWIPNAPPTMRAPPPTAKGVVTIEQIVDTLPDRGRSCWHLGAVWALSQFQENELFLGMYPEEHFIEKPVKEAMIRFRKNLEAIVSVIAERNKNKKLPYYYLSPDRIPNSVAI

[3] = target: T2, Polyunsaturated fatty acid 5-lipoxygenase (Rattus norvegicus) (UniProt P12527); test: Inhibition of 5-lipoxygenase pathway in rat polymorphonuclear assay, by ability to inhibit formation of LTB4 AT 10 uM
T2 sequence (whole entry): T1 sequence (P12527 whole entry)

[4] = target: T3, Cyclooxygenase (Rattus norvegicus, UniProt P35355+Q63921); test: Prostaglandin G/H synthase Inhibitory activity against rat polymorphonuclear leucocytes from female wistar rat, by using TXB2.
T3 sequence (P35355 whole entry): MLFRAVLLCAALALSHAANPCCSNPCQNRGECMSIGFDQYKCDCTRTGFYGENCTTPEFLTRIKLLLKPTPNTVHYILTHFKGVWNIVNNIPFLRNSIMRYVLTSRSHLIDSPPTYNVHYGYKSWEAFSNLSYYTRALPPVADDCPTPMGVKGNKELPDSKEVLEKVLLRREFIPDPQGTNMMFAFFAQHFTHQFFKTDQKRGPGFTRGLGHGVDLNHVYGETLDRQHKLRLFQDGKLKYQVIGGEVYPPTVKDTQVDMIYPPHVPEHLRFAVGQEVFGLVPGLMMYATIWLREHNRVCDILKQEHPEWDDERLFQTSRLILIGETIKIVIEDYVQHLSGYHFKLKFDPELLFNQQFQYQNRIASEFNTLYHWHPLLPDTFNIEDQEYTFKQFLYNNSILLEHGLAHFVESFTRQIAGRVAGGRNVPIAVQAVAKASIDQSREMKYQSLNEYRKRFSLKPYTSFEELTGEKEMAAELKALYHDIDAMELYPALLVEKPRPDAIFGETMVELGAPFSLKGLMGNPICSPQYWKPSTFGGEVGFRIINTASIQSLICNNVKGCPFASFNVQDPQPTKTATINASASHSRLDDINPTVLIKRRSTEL
T3 sequence (Q63921 whole entry): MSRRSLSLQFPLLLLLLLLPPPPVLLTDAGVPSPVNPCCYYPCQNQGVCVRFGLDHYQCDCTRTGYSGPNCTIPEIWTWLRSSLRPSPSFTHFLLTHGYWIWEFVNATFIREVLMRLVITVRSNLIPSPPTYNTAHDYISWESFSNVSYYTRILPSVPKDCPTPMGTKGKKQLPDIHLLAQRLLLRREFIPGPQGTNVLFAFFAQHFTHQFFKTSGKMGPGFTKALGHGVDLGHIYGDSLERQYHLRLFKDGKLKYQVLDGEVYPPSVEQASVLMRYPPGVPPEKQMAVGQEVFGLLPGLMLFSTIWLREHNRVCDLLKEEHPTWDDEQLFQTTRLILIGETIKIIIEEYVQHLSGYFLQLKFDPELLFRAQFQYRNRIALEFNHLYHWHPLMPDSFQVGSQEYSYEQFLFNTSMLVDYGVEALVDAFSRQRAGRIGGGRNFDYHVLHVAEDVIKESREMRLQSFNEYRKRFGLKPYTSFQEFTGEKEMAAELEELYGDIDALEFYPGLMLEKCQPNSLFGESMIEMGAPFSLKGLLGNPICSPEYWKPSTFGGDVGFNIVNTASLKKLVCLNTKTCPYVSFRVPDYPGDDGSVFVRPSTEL
Outline: (§1)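 Rat polymorphonuclear leucocytes at 10^7 cells/mL in HBSS (Mg2+, Ca2+, 10 mM cysteine) were preincubated with compound, added in DMSO, for 10 min at 37 °C with shaking. Radiolabeled eicosanoids (5-HETE for the 5-LO pathway, TXB2 for the CO pathway) were separated by HPLC and detected with an in-line radioactivity detector. Results are given as percent change at 10 µM or 50 µM.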

[5] = target: T3, Cyclooxygenase; test: Prostaglandin G/H synthase Inhibitory activity against rat polymorphonuclear leucocytes from female wistar rat, by using PGE-2.
[6] = target: T1, Polyunsaturated fatty acid 5-lipoxygenase; test: 5-lipoxygenase inhibitory activity against rat polymorphonuclear leucocytes from female wistar rat, by using 5-HETE.
Outline: as §1

[7] = species: Rattus norvegicus; test: Anti-inflammatory activity by rat adjuvant Arthritis assay (uninjected paw at day 16).
[8] = target: T2, Polyunsaturated fatty acid 5-lipoxygenase (Rattus norvegicus); test: Inhibition of 5-lipoxygenase pathway in rat polymorphonuclear assay (inhibition of 5-HETE formation)
Outline: as §1

[9] = system: Rattus norvegicus; test: Anti-inflammatory activity by rat carrageenan edema assay (3h edema).; assay type: functional
Outline: (§2)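 Groups of six male Sprague-Dawley rats (150-165 g) were dosed po in 0.5% methyl cellulose. One hour later, 0.1 mL of 1% carrageenan was injected subplantar into the right hind paw. Edema was taken as the 3 h paw volume minus the zero-time volume and expressed as percent change versus vehicle; screening dose was 50 mg/kg po.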

[10] = system: Rattus norvegicus; test: Antiinflammatory activity by rat Carrageenan edema assay at 50 mg/kg peroral administration (3h edema).; assay type: functional; settings: route oral
Outline: as §2

IC50 [2]: 14 µM
Change [3]: -43%
IC50 [4]: 33 µM
IC50 [5]: > 50 µM
IC50 [6]: 27 µM
Change [8]: -49%
Structure (SMILES): Cc1ccc(C(O)c2nc3c(cc2C)CCCCC3)cc1 (stereo not given)
Change [1]: -49%
ED50 [7]: 30 mg/kg
ED50 [9]: 40 mg/kg
Change [10]: -58%
